Test results from ChEMBL document CHEMBL5705905, “Pharmacological targeting of kinases MST1 and MST2 augments tissue repair and regeneration” (Sci Transl Med, 2016).
Activity calls are given as the source filed them. The calls are words filed in the database; no cut-off is given here.

Columns and labels:
[1] = biological target: Tyrosine-protein kinase receptor UFO (Homo sapiens) (UniProt P30530); assay: Inhibition of AXL (unknown origin) assessed as remaining activity at 1 uM by Kinome scan method relative to control
Summary of the method: (§1)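 Active-site-dependent competition-binding (KINOMEscan) panel of 468 kinases, test compound at 1 μM (from a 10 mM DMSO stock). Read-out is ctrl% = (test signal − positive control signal)/(negative control signal − positive control signal) × 100. DMSO is the negative control (100%) and a control compound is the positive control (0%). Lower ctrl% means tighter binding.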

[2] = biological target: Cyclin-dependent kinase 5 (Homo sapiens) (UniProt Q00535); assay: Inhibition of CDK5 (unknown origin) assessed as remaining activity at 1 uM by Kinome scan method relative to control
Summary of the method: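 Active-site-dependent competition-binding profiling (KINOMEscan) at 1 μM against a 468-kinase panel; compound supplied from a 10 mM DMSO stock. Read-out is ctrl% = (test signal − positive control signal)/(negative control signal − positive control signal) × 100. DMSO is the negative control (100%) and a control compound the positive control (0%). Lower ctrl% means tighter binding.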

[3] = biological target: Myosin light chain kinase 2, skeletal/cardiac muscle (Homo sapiens) (UniProt Q9H1R3); assay: Inhibition of MYLK2 (unknown origin) assessed as remaining activity at 1 uM by Kinome scan method relative to control
[4] = biological target: Mitogen-activated protein kinase kinase kinase kinase 3 (Homo sapiens) (UniProt Q8IVH8); assay: Inhibition of MAP4K3 (unknown origin) assessed as remaining activity at 1 uM by Kinome scan method relative to control
[5] = Acute toxicity in wild-type mouse assessed as ratio of liver weight to body weight at 1 mg/kg,ip administrated daily for 2 months and after 2 weeks drug withdrawal; assay type: organism-based; details: in vivo, 1460 h
Summary of the method: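 Liver/body weight ratio in wild-type mice after 1 mg/kg i.p. daily for 2 months, or after a further 2 weeks off drug. n = 6; means ± SD, Student's t test. Vehicle was 0.1% citric acid aqueous solution with 20% Kolliphor HS 15.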

[6] = biological target: Cyclin-dependent kinase 18 (Homo sapiens) (UniProt Q07002); assay: Inhibition of PCTK3 (unknown origin) assessed as remaining activity at 1 uM by Kinome scan method relative to control
[7] = biological target: Serine/threonine-protein kinase DCLK3 (Homo sapiens) (UniProt Q9C098); assay: Inhibition of DCAMKL3 (unknown origin) assessed as remaining activity at 1 uM by Kinome scan method relative to control
[8] = biological target: Serine/threonine-protein kinase Sgk3 (Homo sapiens) (UniProt Q96BR1); assay: Inhibition of SGK3 (unknown origin) assessed as remaining activity at 1 uM by Kinome scan method relative to control
[9] = biological target: Phosphatidylinositol 4-kinase beta (Homo sapiens) (UniProt Q9UBF8); assay: Inhibition of PIK4CB (unknown origin) assessed as remaining activity at 1 uM by Kinome scan method relative to control
[10] = biological target: BMP-2-inducible protein kinase (Homo sapiens) (UniProt Q9NSY1); assay: Inhibition of BIKE (unknown origin) assessed as remaining activity at 1 uM by Kinome scan method relative to control
Summary of the method: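 KINOMEscan active-site-dependent competition-binding panel of 468 kinases, compound at 1 μM from a DMSO stock. Result reported as ctrl% = (test signal − positive control signal)/(negative control signal − positive control signal) × 100. The negative control is DMSO (100%) and the positive control is a control compound (0%). Lower ctrl% means tighter binding.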

[11] = biological target: Serine/threonine-protein kinase LATS1 (Homo sapiens) (UniProt O95835); assay: Inhibition of LATS1 (unknown origin) assessed as remaining activity at 1 uM by Kinome scan method relative to control
[12] = biological target: Serine/threonine-protein kinase Nek6 (Homo sapiens) (UniProt Q9HC98); assay: Inhibition of NEK6 (unknown origin) assessed as remaining activity at 1 uM by Kinome scan method relative to control
[13] = AUC (0 to t) in male Sprague-Dawley rat at 10 mg/kg, po measured for 24 hrs by LC-MS/MS analysis; assay type: ADME, organism-based; details: in vivo
Summary of the method: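 Sprague-Dawley rats, single intravenous or oral dose. Parameters (half-life, AUC, bioavailability) reported in a supplementary table.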

[14] = biological target: Phosphorylase b kinase gamma catalytic chain, liver/testis isoform (Homo sapiens) (UniProt P15735); assay: Inhibition of PHKG2 (unknown origin) assessed as remaining activity at 1 uM by Kinome scan method relative to control
[15] = biological target: Ribosomal protein S6 kinase alpha-4 (Homo sapiens) (UniProt O75676); assay: Inhibition of C-terminal kinase domain RPS6KA4 (unknown origin) assessed as remaining activity at 1 uM by Kinome scan method relative to control; summary of the method: as §1
[16] = Acute toxicity in wild-type mouse assessed as increase in Ki67-positive cells at 1 mg/kg,ip administrated twice daily for 1 to 7 days by Ki67 staining; assay type: organism-based, Liver; details: in vivo, time 1-7 day
Summary of the method: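 Wild-type mice were dosed once a day before two-thirds partial hepatectomy, then given vehicle or 1 mg/kg i.p. twice per day. Ki67-positive cells were counted in liver sections over postoperative days 1 to 7, n = 5; means ± SD, Student's t test.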

[17] = biological target: Ribosomal protein S6 kinase alpha-5 (Homo sapiens) (UniProt O75582); assay: Inhibition of N-terminal kinase domain RPS6KA5 (unknown origin) assessed as remaining activity at 1 uM by Kinome scan method relative to control
[18] = biological target: Protein kinase C iota type (Homo sapiens) (UniProt P41743); assay: Inhibition of PRKCI (unknown origin) assessed as remaining activity at 1 uM by Kinome scan method relative to control
Mus musculus [19] = assay: Protection against APAP induced liver injury in mouse assessed as decrease in mortality rate at 1 mg/kg, ip administered at 2.5 hrs in the presence of NAC; assay type: functional, organism-based
[20] = biological target: Focal adhesion kinase 1 (Homo sapiens) (UniProt Q05397); assay: Inhibition of FAK (unknown origin) assessed as remaining activity at 1 uM by Kinome scan method relative to control
Mus musculus [21] = assay: Anti-colitis activity against DSS-induced mouse assessed as high number in nuclear YAP-positive cells at 1 mg/kg, ip administrated daily for 8 days by IHC staining; assay type: functional, organism-based; details: Colon, time 8.0 day
Summary of the method: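 Wild-type mice received oral DSS for 7 days with vehicle or 1 mg/kg daily. Colon sections were stained by IHC for YAP, BrdU and Ki67, and positive cells were quantified per animal. Means ± SD, n = 10, Student's t test.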

[22] = biological target: Ribosomal protein S6 kinase alpha-4 (Homo sapiens) (UniProt O75676); assay: Inhibition of N-terminal kinase domain RPS6KA4 (unknown origin) assessed as remaining activity at 1 uM by Kinome scan method relative to control
[23] = biological target: Ribosomal protein S6 kinase alpha-1 (Homo sapiens) (UniProt Q15418); assay: Inhibition of C-terminal kinase domain RSK1 (unknown origin) assessed as remaining activity at 1 uM by Kinome scan method relative to control; summary of the method: as §1
[24] = system: Phosphatidylinositol 4,5-bisphosphate 3-kinase catalytic subunit alpha isoform (Homo sapiens), P42336 [E542K]; assay: Inhibition of PIK3CA E542K mutant (unknown origin) assessed as remaining activity at 1 uM by Kinome scan method relative to control

Chain of Ribosomal protein S6 kinase alpha-4 (Homo sapiens) (O75676 whole entry, looked up, the tested form may be a part): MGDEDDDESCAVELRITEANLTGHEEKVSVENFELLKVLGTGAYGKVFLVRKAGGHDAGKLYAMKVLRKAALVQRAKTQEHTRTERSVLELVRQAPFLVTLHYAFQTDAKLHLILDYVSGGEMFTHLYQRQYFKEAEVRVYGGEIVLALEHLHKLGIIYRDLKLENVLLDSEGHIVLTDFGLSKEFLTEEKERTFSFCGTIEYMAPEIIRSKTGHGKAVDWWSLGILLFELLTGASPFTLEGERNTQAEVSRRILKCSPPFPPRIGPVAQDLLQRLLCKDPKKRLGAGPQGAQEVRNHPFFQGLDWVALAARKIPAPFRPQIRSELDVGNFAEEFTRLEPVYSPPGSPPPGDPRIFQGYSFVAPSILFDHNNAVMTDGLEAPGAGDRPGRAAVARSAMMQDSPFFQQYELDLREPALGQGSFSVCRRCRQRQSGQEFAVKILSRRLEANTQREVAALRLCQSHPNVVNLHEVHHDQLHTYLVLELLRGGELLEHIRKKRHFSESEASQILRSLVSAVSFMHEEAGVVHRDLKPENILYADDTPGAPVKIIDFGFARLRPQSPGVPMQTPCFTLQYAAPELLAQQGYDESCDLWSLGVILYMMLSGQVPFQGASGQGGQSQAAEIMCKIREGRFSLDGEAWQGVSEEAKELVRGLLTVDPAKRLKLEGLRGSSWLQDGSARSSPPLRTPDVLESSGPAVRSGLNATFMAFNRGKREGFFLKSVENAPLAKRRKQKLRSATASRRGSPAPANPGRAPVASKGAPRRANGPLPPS
Chain of Serine/threonine-protein kinase DCLK3 (Homo sapiens) (Q9C098 whole entry): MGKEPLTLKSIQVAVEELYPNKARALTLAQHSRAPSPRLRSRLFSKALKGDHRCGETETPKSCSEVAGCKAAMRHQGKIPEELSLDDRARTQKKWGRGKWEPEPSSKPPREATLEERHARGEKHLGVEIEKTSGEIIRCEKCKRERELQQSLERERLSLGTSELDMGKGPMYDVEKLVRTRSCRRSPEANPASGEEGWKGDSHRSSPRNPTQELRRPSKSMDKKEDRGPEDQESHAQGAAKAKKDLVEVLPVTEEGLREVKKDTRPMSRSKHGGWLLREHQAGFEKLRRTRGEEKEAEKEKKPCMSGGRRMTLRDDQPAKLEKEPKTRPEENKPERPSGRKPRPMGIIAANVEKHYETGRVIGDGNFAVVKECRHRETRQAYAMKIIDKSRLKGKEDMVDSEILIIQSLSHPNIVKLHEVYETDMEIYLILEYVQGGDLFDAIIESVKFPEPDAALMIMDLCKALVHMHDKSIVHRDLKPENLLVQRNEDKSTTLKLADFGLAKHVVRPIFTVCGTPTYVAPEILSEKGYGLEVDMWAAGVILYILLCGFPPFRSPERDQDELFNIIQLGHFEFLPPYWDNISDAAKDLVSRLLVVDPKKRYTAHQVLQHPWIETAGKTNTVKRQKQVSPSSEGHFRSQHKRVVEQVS
Chain of Phosphatidylinositol 4-kinase beta (Homo sapiens) (Q9UBF8 2-816 limits assumed): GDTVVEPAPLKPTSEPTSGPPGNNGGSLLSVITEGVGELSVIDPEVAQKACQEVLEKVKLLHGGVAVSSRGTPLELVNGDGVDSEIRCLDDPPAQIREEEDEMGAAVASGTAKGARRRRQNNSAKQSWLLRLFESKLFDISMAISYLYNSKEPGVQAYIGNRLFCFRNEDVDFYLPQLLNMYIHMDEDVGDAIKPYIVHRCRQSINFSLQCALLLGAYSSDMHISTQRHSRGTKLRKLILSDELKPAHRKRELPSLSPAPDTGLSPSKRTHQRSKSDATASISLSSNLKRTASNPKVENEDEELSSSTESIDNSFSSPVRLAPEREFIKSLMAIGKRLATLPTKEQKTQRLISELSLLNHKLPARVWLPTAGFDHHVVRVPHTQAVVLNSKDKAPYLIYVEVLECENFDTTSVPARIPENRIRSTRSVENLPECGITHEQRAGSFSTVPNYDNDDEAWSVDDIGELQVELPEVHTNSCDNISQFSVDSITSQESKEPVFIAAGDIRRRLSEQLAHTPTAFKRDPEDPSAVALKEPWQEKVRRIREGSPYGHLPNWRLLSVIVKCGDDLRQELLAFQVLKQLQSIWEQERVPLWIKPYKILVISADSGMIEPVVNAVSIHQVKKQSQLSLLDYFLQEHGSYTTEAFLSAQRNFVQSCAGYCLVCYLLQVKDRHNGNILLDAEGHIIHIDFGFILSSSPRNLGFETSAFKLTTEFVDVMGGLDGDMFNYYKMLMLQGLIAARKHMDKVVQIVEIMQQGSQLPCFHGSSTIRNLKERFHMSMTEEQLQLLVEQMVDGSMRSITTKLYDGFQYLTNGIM
Chain of Focal adhesion kinase 1 (Homo sapiens) (Q05397 2-1052 limits assumed): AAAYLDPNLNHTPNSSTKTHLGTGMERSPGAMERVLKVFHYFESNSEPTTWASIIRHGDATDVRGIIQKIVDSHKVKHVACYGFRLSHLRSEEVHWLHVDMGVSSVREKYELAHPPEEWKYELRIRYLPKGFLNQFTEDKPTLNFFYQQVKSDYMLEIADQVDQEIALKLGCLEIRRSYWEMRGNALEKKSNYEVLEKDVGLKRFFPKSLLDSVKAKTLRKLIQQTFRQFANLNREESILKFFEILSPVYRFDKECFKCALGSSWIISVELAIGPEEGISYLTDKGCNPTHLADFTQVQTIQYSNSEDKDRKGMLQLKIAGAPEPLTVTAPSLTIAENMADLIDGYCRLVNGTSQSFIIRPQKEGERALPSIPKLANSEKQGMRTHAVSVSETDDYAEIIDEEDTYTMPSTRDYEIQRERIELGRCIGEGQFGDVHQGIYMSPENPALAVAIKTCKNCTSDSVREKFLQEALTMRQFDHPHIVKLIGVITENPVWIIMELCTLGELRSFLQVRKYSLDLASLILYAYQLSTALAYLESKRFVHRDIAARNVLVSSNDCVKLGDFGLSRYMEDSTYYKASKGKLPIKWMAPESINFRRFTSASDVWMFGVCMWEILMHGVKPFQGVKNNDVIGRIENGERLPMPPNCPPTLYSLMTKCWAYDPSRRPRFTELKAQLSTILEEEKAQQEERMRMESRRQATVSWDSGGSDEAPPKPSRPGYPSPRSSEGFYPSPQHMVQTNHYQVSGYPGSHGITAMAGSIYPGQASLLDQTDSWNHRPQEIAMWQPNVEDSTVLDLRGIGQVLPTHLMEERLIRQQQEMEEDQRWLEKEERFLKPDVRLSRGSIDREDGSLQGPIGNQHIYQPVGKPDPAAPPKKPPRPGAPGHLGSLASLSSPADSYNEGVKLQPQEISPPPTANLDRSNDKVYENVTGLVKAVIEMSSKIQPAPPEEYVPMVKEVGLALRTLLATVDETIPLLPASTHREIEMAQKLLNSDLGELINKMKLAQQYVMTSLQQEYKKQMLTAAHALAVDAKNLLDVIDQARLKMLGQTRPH
Chain of Serine/threonine-protein kinase Nek6 (Homo sapiens) (Q9HC98 whole entry): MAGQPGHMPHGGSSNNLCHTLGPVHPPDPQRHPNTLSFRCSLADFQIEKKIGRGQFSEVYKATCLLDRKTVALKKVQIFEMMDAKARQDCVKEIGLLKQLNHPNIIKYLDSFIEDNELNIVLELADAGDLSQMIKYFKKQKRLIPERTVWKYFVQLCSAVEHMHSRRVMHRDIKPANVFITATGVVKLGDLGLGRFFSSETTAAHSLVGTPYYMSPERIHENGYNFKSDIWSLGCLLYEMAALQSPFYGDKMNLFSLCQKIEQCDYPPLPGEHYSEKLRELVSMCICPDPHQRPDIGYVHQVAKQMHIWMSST
Chain of Cyclin-dependent kinase 5 (Homo sapiens) (Q00535 whole entry, looked up): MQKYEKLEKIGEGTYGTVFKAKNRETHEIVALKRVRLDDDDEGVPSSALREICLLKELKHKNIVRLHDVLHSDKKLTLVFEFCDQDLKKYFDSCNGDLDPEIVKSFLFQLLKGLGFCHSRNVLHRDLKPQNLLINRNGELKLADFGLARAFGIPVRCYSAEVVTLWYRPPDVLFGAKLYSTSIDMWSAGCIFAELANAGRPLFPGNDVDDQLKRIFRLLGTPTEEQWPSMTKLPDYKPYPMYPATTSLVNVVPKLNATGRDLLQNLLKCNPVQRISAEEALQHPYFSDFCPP
Chain of BMP-2-inducible protein kinase (Homo sapiens) (Q9NSY1 whole entry, looked up): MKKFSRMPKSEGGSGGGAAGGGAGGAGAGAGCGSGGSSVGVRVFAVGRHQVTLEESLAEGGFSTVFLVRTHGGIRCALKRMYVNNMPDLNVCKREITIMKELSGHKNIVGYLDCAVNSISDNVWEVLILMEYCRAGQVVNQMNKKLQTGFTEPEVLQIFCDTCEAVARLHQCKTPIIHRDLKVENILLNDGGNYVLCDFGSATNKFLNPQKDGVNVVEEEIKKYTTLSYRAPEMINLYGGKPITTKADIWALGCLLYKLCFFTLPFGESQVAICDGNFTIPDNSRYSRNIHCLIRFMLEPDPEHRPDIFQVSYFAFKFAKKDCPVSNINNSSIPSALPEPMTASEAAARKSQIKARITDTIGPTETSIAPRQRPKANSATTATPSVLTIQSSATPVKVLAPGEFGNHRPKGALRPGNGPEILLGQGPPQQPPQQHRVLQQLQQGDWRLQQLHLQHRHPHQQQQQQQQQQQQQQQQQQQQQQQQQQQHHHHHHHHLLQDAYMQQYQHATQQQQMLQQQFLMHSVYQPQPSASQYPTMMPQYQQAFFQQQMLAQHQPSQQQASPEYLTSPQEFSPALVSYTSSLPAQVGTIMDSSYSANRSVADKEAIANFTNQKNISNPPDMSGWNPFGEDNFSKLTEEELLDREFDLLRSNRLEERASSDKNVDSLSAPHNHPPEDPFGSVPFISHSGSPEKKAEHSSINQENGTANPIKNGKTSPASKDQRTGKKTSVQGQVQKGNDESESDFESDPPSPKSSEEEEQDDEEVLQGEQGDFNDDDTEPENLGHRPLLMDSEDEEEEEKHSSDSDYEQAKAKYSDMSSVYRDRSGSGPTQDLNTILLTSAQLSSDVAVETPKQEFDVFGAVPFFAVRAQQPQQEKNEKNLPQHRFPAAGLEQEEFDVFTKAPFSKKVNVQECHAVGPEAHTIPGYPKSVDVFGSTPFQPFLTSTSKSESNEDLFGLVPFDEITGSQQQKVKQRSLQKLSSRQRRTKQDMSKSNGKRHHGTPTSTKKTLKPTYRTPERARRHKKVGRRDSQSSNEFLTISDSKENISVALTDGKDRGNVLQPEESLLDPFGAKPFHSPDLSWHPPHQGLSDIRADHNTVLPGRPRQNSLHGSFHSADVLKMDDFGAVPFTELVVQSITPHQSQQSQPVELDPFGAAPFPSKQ

Question: For `CN1C(=O)c2sccc2N(C)c2nc(Nc3ccc(S(N)(=O)=O)cc3)ncc21`, which Activity [1] is on record?
Answer: 86%

Question: What about the Activity [2] of the same compound?
Answer: 94%

Question: And the Activity [3]?
Answer: 92%

Question: What about the Activity [4] of the same compound?
Answer: 100%

Question: And the Activity [5]?
Answer: Toxic

Question: What about the Activity [6] of the same compound?
Answer: 100%

Question: And the Activity [7]?
Answer: 100%

Question: And the Activity [8]?
Answer: 87%

Question: And the Activity [9]?
Answer: 65%

Question: What about the Activity [10] of the same compound?
Answer: 95%

Question: What about the Activity [11] of the same compound?
Answer: 100%

Question: And the Activity [12]?
Answer: 97%

Question: And the AUC(0-t) at 24 h [13]?
Answer: 993 ng·h/mL

Question: And the Activity [14]?
Answer: 100%

Question: What about the Activity [15] of the same compound?
Answer: 69%

Question: What about the Activity [16] of the same compound?
Answer: Non-Toxic

Question: What about the Activity [17] of the same compound?
Answer: 97%

Question: And the Activity [18]?
Answer: 94%

Question: What about the Activity (Mus musculus [19]) of the same compound?
Answer: Active

Question: And the Activity [20]?
Answer: 96%

Question: And the Activity (Mus musculus [21])?
Answer: Active

Question: What about the Activity [22] of the same compound?
Answer: 81%

Question: What about the Activity [23] of the same compound?
Answer: 100%

Question: And the Activity [24]?
Answer: 48%
